Assay outcomes as filed in PubChem BioAssay.
KCNK9 block – human KCNK9 channel inhibition; Q9NPC2; B-score at 10 µM; 310,000 compounds, 1.2% hits; AID 488922; HEK293 KCNK9, FluxOR thallium flux fluorescence; stronger effect = lower value;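 active = ratio B-score over 3 SD below the library mean, with starting fluorescence within 5 SD of its mean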;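 also: negative B-score means less thallium flux so channel inhibition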
KCNQ1 inh – human KCNQ1 channel inhibition; 310,000 compounds, 1.3% hits; B-score at 10 µM; AID 2642; CHO-K1 KCNQ1, FluxOR thallium flux fluorescence; stronger effect = higher value;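 active = compounds whose thallium flux B-score, printed positive for inhibition, exceeds three library SD while starting fluorescence stays within three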;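 also: channel opened by potassium depolarization with thallium stimulus after 20 min compound exposure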
Target sequence (P51787 whole entry, looked up): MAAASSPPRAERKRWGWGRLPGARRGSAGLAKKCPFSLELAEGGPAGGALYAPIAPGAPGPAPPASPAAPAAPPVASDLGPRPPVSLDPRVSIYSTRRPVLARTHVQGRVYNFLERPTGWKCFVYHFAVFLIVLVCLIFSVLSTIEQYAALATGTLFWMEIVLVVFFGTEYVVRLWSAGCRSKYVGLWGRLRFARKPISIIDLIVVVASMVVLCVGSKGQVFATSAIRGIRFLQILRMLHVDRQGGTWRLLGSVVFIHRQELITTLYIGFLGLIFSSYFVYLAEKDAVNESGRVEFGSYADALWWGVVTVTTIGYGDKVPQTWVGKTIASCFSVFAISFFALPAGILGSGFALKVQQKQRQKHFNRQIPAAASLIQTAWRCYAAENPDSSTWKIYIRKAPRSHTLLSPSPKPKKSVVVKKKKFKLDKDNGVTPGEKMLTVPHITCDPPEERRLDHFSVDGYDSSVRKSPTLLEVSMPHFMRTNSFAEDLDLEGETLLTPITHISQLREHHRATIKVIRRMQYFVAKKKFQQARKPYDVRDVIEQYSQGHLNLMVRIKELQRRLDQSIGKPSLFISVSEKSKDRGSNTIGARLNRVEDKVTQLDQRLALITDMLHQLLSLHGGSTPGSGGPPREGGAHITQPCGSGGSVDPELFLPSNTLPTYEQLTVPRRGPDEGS
KCC2 mod – modulators of human KCC2 chloride dependent transport. Q9H2X9. KCC2 cells, thallium flux FluoZin-2 fluorescence. B-score of Tl+ flux slope (higher = more flux/activation; lower = inhibition) at 10 µM. 190,000 compounds, 2.2% hits;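 active = thallium flux slope and its plate-corrected score both differing from the plate sample mean at a set confidence after two filtering rounds, in either direction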;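 also: slope of fluorescence scaled to starting intensity during 10 to 20 s after thallium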
hERG rescue – hERG (human) protection from proarrhythmic block; CHO-hERG, FluxOR thallium flux, dofetilide IC70 present; 310,000 compounds, 0.51% hits; activation (rescue from dofetilide block), less the hit threshold, % at 10 µM; AID 1511;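 active = activation above the mean of controls blocked by dofetilide plus 5 SD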;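 also: thallium influx through hERG after potassium depolarization seen as dye fluorescence rise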
KCNQ1 act – potentiators or activators of human KCNQ1 potassium channel; P51787; 310,000 compounds, 0.35% hits; B-score at 10 µM; CHO-K1 KCNQ1, thallium flux FluxOR fluorescence; stronger effect = higher value; AID 2648;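 active = fluorescence ratio B-score, a plate-corrected score, at least three library SD, with initial intensity B-score within 5 SD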
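Test system: CHO-K1 cells stably expressing KCNQ1 / Medium: assay buffer / Also added: depolarizing K+/Tl+ stimulus, K2SO4 and Tl2SO4 each 12.5 mM in 5x stock / Incubation: 90 min dye loading and 20 min compound exposure, both at room temperature / Signal: thallium influx via FluxOR fluorescence, kinetic imaging / Evaluation: B score of baseline-normalized fluorescence ratio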
KCNK3 inh – human KCNK3 channel inhibition, primary screen; CHO-KCNK3 thallium flux, FluxOR fluorescence; stronger effect = lower value; B-score at 10 µM; 340,000 compounds, 0.84% hits;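 active = B-score under library mean minus 4 SD, starting fluorescence ratio at most library mean plus 5 SD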;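 also: more negative B-score means stronger inhibition of thallium flux through KCNK3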
Numbers without * were called inactive; i = inactive; / = no result given. Most compounds without a hit are left out; they make up all but 4.1% or so of the library.

SMILES	KCNK9 block	KCNQ1 inh	KCC2 mod	hERG rescue	KCNQ1 act	KCNK3 inh
CC1CCN(c2ccccc2NC(=O)c2ccc(F)cc2)CC1	-6.8*	i	/	-14	i	i
COC(=O)c1sc(NC(=O)C2c3ccccc3Oc3ccccc32)c(C(=O)OC)c1C	i	i	-0.28	-9	i	i
Fc1ccc2nc(Nc3nc4c(F)cccc4s3)sc2c1	i	i	38*	0	46*	i
O=C(OCC(=O)N1CCc2ccccc21)c1ccncc1	/	/	/	/	/	i
CCOc1ccc(C(=O)NCC(=O)NCCSc2ccc(Br)cc2)cc1OCC	/	/	/	/	/	-9.8*
Cc1c(Cl)c([N+](=O)[O-])nn1CCCC(=O)Nc1cc(Oc2ccccc2)cc([N+](=O)[O-])c1	i	i	-0.17	-2	i	i
COc1ccc(C(C)=O)cc1COc1cc(C)c(Cl)c(C)c1	i	i	0.11	-6	i	i
CCOC(=O)C1CCN(C(=O)c2cccc(Cl)c2)CC1	i	i	1.2	-11	i	i
CCn1c2ccccc2c2nc3cc(S(=O)(=O)N4CCOCC4)ccc3nc21	i	i	0.64	-15	i	i
c1ccc(CN(Cc2ccccc2)c2ncnc3c2nnn3Cc2ccccc2)cc1	i	i	1.4	-9	i	i
C[C@H](CO)N1C[C@H](C)[C@@H](CN(C)C(=O)Nc2ccc3c(c2)OCO3)Oc2c(NC(=O)Nc3ccc(C(F)(F)F)cc3)cccc2C1=O	/	/	/	/	/	i
CCC(=O)Nc1cccc(-c2csc(-c3ccccc3)n2)c1	-7.4*	i	-4	-10	i	i
O=[N+]([O-])c1ccccc1/C=N/n1c(-c2cccnc2)n[nH]c1=S	i	i	-1	-2	i	i
COc1cc(NC(=O)OCc2ccccc2)c2ncccc2c1	/	/	/	/	/	-11*
CCOC(=O)c1c(C)[nH]c(C)c1C(=O)COC(=O)c1cc2ccccc2cc1OC	-7.7*	i	-0.62	-8	i	i
Cc1cc(C)n(-c2ccc(C(=O)Nc3cccc([N+](=O)[O-])c3)cc2)n1	i	9*	-0.63	-12	i	i
CCC(C)(C)n1nnnc1C(c1ccccn1)N1CCOCC1 (stereo not given)	i	i	-0.21	-2	i	i
CCC1Oc2ccccc2N(CC(=O)NCCCN2CCC(C)CC2)C1=O (stereo not given)	i	i	-0.045	5.5*	i	i
COc1ccc(-c2nnc(NC(=O)c3ccc(S(=O)(=O)N4CCCc5ccccc54)cc3)o2)cc1	i	i	12*	-6	i	i
CCc1nn2cc(C(=O)c3cc(Cl)ccc3O)cnc2c1-c1ccc(F)cc1	i	8*	-0.62	-10	i	i
O=C(NC1CCCC1)c1cc2nc(-c3ccccc3)cc(-c3ccccc3)n2n1	i	i	-0.62	-9	i	i
O=C(NC(=S)Nn1cnc2c(cnn2-c2ccccc2)c1=O)c1ccc(Oc2ccccc2)cc1	i	i	18*	1	i	i
C=CCn1c2ccccc2c(=O)c2cc(C#Cc3ccsc3)ccc21	i	i	/	8.9*	i	/
COc1cc2c(cc1OC)C(c1ccc([N+](=O)[O-])cc1)N(C(C)=O)CC2 (stereo not given)	i	i	/	9.4*	i	i
CCCCCC(=O)NC(NC(=S)NC1CCS(=O)(=O)C1)C(Cl)(Cl)Cl (stereo not given)	i	i	-0.14	5.6*	i	i
SMILES	KCNK9 block	KCNQ1 inh	KCC2 mod	hERG rescue	KCNQ1 act	KCNK3 inh
CCn1c(NC(=O)c2ccc(F)cc2)c2ccccc2nc1=O	i	i	-0.87	-3	i	i
Cc1csc(SC(C)C(=O)NCC2CCCO2)n1 (stereo not given)	i	i	/	-9	i	i
CCOC(=O)c1ccc(S(=O)(=O)N2CCN(C(=O)C3CSC4(C)CCC(=O)N34)CC2)cc1 (stereo not given)	/	/	/	/	/	i
COc1ccc(Cc2nc(C(=O)Nc3ccc(Cl)cc3)cs2)cc1	i	i	/	-11	i	-18*
COc1ccccc1-c1cccc([C@@H]2C[C@H]3[C@H](CON3C)CN2C(=O)CCc2ccccc2)c1	/	/	/	/	/	i
COc1cc(OC)cc(-c2c(C#Cc3ccsc3)c3cc(-c4cc(F)cc(F)c4)ccc3n2C)c1	/	/	/	/	/	i
CCN(CC)c1ccc(/C=C/c2nc3ccccc3s2)cc1	i	8*	/	-8	i	/
CN=C1S/C(=C\c2ccc(N3CCCC3)c(F)c2)C(=O)N1C	i	11*	2	-8	i	i
Oc1ccccc1N=Nc1nc(-c2ccccc2)c(-c2ccccc2)[nH]1	i	10*	-0.26	-19	i	i
NC(=O)c1ccc(NC(=O)COC(=O)C2CCN(S(=O)(=O)c3cccs3)CC2)cc1	/	/	/	/	/	i
CCOc1ccc(Oc2ccc(NC(=O)CSc3nncn3C)cc2)cc1	/	/	/	/	/	i
COc1ccc(S(=O)(=O)N2CCN(C(=O)c3cc(C)nc4ccccc34)CC2)cc1OC	/	/	/	/	/	i
O=C(Cc1ccccc1)Nc1ccccc1N1CCN(c2ccccc2)CC1	i	i	-0.54	-10	i	-8.7*
COc1ccc(CN2CCN(C(=O)c3cccc4ccccc34)CC2)cc1Br	-6.9*	i	/	-6	i	i
O=C(Nc1ccc(Cl)c(Cl)c1)Nc1nccs1	i	i	1	-9	i	i
CC1CCCCN1C(=O)c1cccc(NC2=C(Cl)C(=O)N(Cc3ccccc3)C2=O)c1 (stereo not given)	/	/	/	/	/	-11*
CCOC(=O)c1ccc2c(c1)nc(SC(C)C(=O)NCC1CCCO1)n2CC (stereo not given)	/	/	/	/	/	i
CC1(C)Cc2cccc(C(=O)Nc3ccncc3)c2O1	i	i	-0.62	-6	i	i
COc1ccccc1NC(=O)c1ccc(Br)c(S(=O)(=O)N2CCCC2)c1	i	i	/	-7	i	i
Cc1ccc(-c2cc3cccc[n+]3cc2-c2ccc(C)cc2)cc1	i	8*	0.78	-29	i	i
COc1cccc(-c2csc(N3CCN(C(=S)NCC(C)C)CC3)n2)c1	i	i	/	-6	i	i
Cc1ccc(S(=O)(=O)c2c(C)cc(C)nc2Oc2cccc(C(F)(F)F)c2)cc1	-7.3*	i	0.38	-6	i	i
N#CCCn1cc(C(=O)Nc2ccccc2Br)c(-c2cccs2)n1	-7.3*	i	-1	-10	i	i
